Test results: ChEMBL document CHEMBL2086388, “Antihyperglycemic effect of syringaldehyde in streptozotocin-induced diabetic rats” (2012)
The source made the active and inactive calls. No cut-off for these calls is given here.

Experiments:
Rattus norvegicus [1] = test: Antihyperglycemic activity in STZ-induced diabetic rats assessed as reduction in plasma glucose levels at 100 mg/kg, po; format: functional
Rattus norvegicus [2] = test: Antihyperglycemic activity in iv dosed STZ-induced diabetic Wistar rats assessed as reduction in plasma glucose levels administered as bolus dose measured after 60 mins; format: functional, organism-based
Outline: (§1)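 Fasted rats made diabetic with STZ 60 mg/kg iv (plasma glucose ≥20 mmol/L plus polyuria) and used 2 weeks later. Compound dissolved in normal saline and given as an iv bolus over 1.8–7.2 mg/kg; controls got saline. Tail-vein plasma glucose measured at 60 min under pentobarbital 30 mg/kg ip. Activity = [(Gi−Gt)/Gi]×100%. n=8.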

Rattus norvegicus [3] = test: Antihyperglycemic activity in STZ-induced diabetic Wistar rats assessed as reduction in plasma glucose levels at 1.8 mg/kg, iv administered as bolus dose measured after 60 mins; format: functional; design: scale not given: the % may be the effect or the level left; outline: as §1
Rattus norvegicus [4] = test: Antihyperglycemic activity in Wistar rats assessed as reduction in plasma glucose levels at 7.2 mg/kg, iv administered 30 mins prior to glucose challenge measured after 30 mins; format: functional, organism-based; design: dose 7.2 mg/kg
Outline: (§2)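 IV glucose challenge in pentobarbital-anesthetized (30 mg/kg ip) Wistar rats. Compound 7.2 mg/kg or saline injected into the tail vein; 30 min later the 0-min sample was drawn. Glucose 60.0 mg/kg then given via the femoral vein. Tail-vein plasma glucose measured at 5–120 min and compared with the vehicle group at each time. n=8.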

Rattus norvegicus [5] = test: Antihyperglycemic activity in Wistar rats assessed as reduction in plasma glucose levels at 7.2 mg/kg, iv administered 30 mins prior to glucose challenge measured after 120 mins; format: functional, organism-based; design: dose 7.2 mg/kg; outline: as §2
Rattus norvegicus [6] = test: Antihyperglycemic activity in Wistar rats assessed as reduction in plasma glucose levels at 7.2 mg/kg, iv administered as bolus dose measured after 60 mins; format: functional; design: scale not given: the % may be the effect or the level left
Outline: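 Normal fasted Wistar rats, n=8. Compound in saline given iv at 7.2 mg/kg. Tail-vein plasma glucose taken under pentobarbital anesthesia. Lowering expressed as percent decrease from the initial glucose value.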

Rattus norvegicus [7] = test: Antihyperglycemic activity in Wistar rats assessed as reduction in plasma glucose levels at 7.2 mg/kg, iv administered 30 mins prior to glucose challenge measured after 5 mins; format: functional, organism-based; design: dose 7.2 mg/kg; outline: as §2
Rattus norvegicus [8] = test: Antidiabetic activity in STZ-induced diabetic Wistar rats assessed as increase in response to exogenous insulin at 7.2 mg/kg, iv tid for 3 days; format: functional, organism-based; design: dose 7.2 mg/kg
Outline: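 STZ-diabetic rats (STZ 60 mg/kg iv, glucose ≥20 mmol/L, used 2 weeks later) first given long-acting human insulin 1 IU/kg once daily. Compound or saline then given iv three times daily for 3 days. Challenge was short-acting human insulin iv 0.1–1.0 IU/kg. Femoral-vein blood taken at 30 min for plasma glucose. n=8 per group, means ± SE.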

L6 = test: Induction of glucose uptake in rat L6 cells after 60 mins by 2-NBDG fluorescence assay; format: functional, cell-based
Outline: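 Rat L6 cells grown 48 h, trypsinized, 1×10^6 cells/mL. Cells incubated in PBS with 0.2 mM 2-NBDG plus compound or vehicle, 37 °C, 60 min in the dark. Then washed three times with cold PBS. Fluorescence read at ex 488/em 520 nm. Eight experiments per group, means ± SEM.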

Rattus norvegicus [9] = test: Antihyperglycemic activity in STZ-induced diabetic Wistar rats assessed as reduction in plasma glucose levels at 7.2 mg/kg, iv administered as bolus dose measured after 60 mins; format: functional; conditions: 1 h; outline: as §1

Row | SMILES | Emax at 100 mg/kg (Rattus norvegicus [1]) | Activity (Rattus norvegicus [2]) | Activity (Rattus norvegicus [3]) | Activity (Rattus norvegicus [4]) | Activity (Rattus norvegicus [5]) | Activity (Rattus norvegicus [6]) | Activity (Rattus norvegicus [7]) | Activity (Rattus norvegicus [8]) | Activity (L6) | Emax at 7.2 mg/kg (Rattus norvegicus [9])
1 | CN(C)C(=N)NC(=N)N [METFORMIN] | 32% |  |  |  |  |  |  |  |  | 
2 | COc1cc(C=O)cc(OC)c1O [SYRINGALDEHYDE] |  | Dose-dependent effect | 11.08% | Active | inactive | 25.93% | Active | Active | Dose-dependent effect | 31.3%
